Active and inactive are the calls of the source. The rule behind the calls is not given here.
Columns and labels:
[1] = tested on: HL-60; assay: Compound (1 x 10e-4 M) was evaluated in vitro for its ability to inhibit the growth of the human promyelocytic leukemia HL-60; Inactive until maximum tested concentration of 1xe-4 M; type: functional, cell-based
[2] = tested on: L1210; assay: Compound (1 x 10e-4 M) was evaluated in vitro for its ability to inhibit the growth of the murine leukemia L1210; Inactive until maximum tested concentration of 1xe-4 M; type: functional, cell-based; details: Mus musculus
[3] = tested on: P388; assay: Compound (1 x 10e-4 M) was evaluated in vitro for its ability to inhibit the growth of the murine leukemia P388; Inactive until maximum tested concentration of 1xe-4 M; type: functional, cell-based; details: Mus musculus
[4] = organism: Homo sapiens; assay: Compound (1 x 10e-4 M) was evaluated in vitro for its ability to inhibit the growth of the human epidermoid carcinoma KB; Inactive until maximum tested concentration of 1xe-4 M; type: functional
[5] = organism: Homo sapiens; assay: Compound (1 x 10e-4 M) was evaluated in vitro for its ability to inhibit the growth of the human epidermoid carcinoma KB; type: functional
Method in brief: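 KB cells in exponential growth, in RPMI-1640 with antibiotics, 3 mM glutamine, 10 mM HEPES and 5% heat-inactivated newborn calf serum. Seeded at 5 × 10³ cells/well and exposed in quadruplicate to compound (DMSO ≤0.5% final), up to a maximum of 1×10^-4 M, for 48 h at 37 °C. [¹²⁵I]-5-iodo-2'-deoxyuridine plus 5-fluoro-2'-deoxyuridine then added for 18 h. Cells trypsin/EDTA-detached, filter-harvested and γ-counted. Inhibition expressed as % of control incorporation.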

Compound | ID50 [1] | ID50 [2] | ID50 [3] | ID50 [4] | ID50 [5] [nM]
Nc1nc(Cl)cc2c1ccn2[C@H]1C[C@H](O)[C@@H](CO)O1 | Inactive until maximum tested concentration of 1xe-4 M | Inactive until maximum tested concentration of 1xe-4 M | Inactive until maximum tested concentration of 1xe-4 M | Inactive until maximum tested concentration of 1xe-4 M | 
Nc1nc(Cl)cc2c1ccn2[C@@H]1O[C@H](CO)[C@@H](O)[C@H]1O | Inactive until maximum tested concentration of 1xe-4 M | Inactive until maximum tested concentration of 1xe-4 M | Inactive until maximum tested concentration of 1xe-4 M | Inactive until maximum tested concentration of 1xe-4 M | 
Nc1ncnc2c1ccn2[C@@H]1O[C@H](CO)[C@@H](O)[C@H]1O |  |  |  |  | 52
Nc1nccc2c1ccn2[C@H]1C[C@H](O)[C@@H](CO)O1 | Inactive until maximum tested concentration of 1xe-4 M | Inactive until maximum tested concentration of 1xe-4 M | Inactive until maximum tested concentration of 1xe-4 M | Inactive until maximum tested concentration of 1xe-4 M | 
Nc1nccc2c1ccn2[C@@H]1O[C@H](CO)[C@@H](O)[C@H]1O | Inactive until maximum tested concentration of 1xe-4 M | Inactive until maximum tested concentration of 1xe-4 M | Inactive until maximum tested concentration of 1xe-4 M | Inactive until maximum tested concentration of 1xe-4 M | 

Reference: ChEMBL document CHEMBL1124515, “3,7-Dideazapurine nucleosides. Synthesis and antitumor activity of 1-deazatubercidin and 2-chloro-2'-deoxy-3,7-dideazaadenosine” (1989)
